Consider 29 molecules from ChEMBL document CHEMBL3259718, “Identifying structural determinants of potency for analogs of apelin-13: integration of C-terminal truncation with structure-activity” (Bioorg Med Chem, 2014).

Data set [1] is described as follows: Retention time of the compound by HPLC analysis. In kind it is physicochemical. In outline:
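Analytical reverse-phase HPLC on a peptide C18 column with a 5–45% acetonitrile gradient over 30 min. Identity was confirmed by ESI-MS mass.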

In a further data set the target is T1, Apelin receptor (Homo sapiens, UniProt P35414).
T1 sequence (P35414 whole entry): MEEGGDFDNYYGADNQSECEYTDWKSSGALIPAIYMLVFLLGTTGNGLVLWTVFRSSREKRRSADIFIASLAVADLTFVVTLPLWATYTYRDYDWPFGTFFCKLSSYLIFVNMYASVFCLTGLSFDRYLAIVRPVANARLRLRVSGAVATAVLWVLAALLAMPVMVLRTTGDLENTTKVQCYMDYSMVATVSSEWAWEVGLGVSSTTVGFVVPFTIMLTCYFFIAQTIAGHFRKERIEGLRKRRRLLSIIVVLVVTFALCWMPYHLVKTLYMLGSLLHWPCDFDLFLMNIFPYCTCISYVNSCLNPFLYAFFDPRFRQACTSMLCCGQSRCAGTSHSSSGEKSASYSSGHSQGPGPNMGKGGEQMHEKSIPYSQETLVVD
Put plainly: Agonist activity at APJ receptor (unknown origin) expressed in CHO cells co-expressing with Calphaq16 assessed as calcium mobilization. In kind it is functional, cell-based. On the technique in general: Calcium assays in cells follow changes in intracellular calcium, usually with a dye or a luminescent sensor.

The nature of data set [2]: Half life in rat plasma at pH 7.4 by LC-MS/MS analysis. In kind it is ADME, cell-free. In outline:
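Peptide incubated in rat plasma adjusted to pH 7.4 at 37 °C, with DMSO kept below 2.5%. Reactions were stopped with acetonitrile at 0, 2, 5, 15, 30 and 60 min and clarified by centrifugation. Parent remaining was quantified by UPLC-MS/MS using MRM.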

Data set [3] has as its system Plasma. Description: Drug metabolism in rat plasma assessed as Ac-R-P-Nle-L-A after 15 to 25 mins by ESI-MS analysis. In kind it is ADME, cell-free. Put shortly:
(§1)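 Peptide incubated in rat serum, with aliquots taken over a time course. Samples were run on reverse-phase capillary C18 nano-LC, with mobile phase B rising linearly from 10% to 60% over 55 min at 450 nl/min. Detection was positive-ion nano-ESI Orbitrap MS in data-dependent mode (1 FTMS plus 3 IT-MS/MS cycles, resolution 7500). Fragments were assigned from [M+H]+ masses using peptide ladder predictions.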

Data set [4] deals with Plasma. Description: Drug metabolism in rat plasma assessed as Ac-R-P-Nle after 15 to 25 mins by ESI-MS analysis. The data set is classed as ADME, cell-free. Put shortly: as §1

Counter-ions that a name gives are not always drawn. Square brackets hold non-standard residues; d marks the D form. Peptide text beside a SMILES is read from it. * marks the point of attachment. hPhe = N[C@@H](CCc1ccccc1)C(=O)O; Nle = CCCC[C@H](N)C(=O)O; Aoc = NCCCCCCCC(=O)O; Tfa = O=C(C(F)(F)F)*

Take Ac-RPRLAAAGPL-NH2: in data set [1], the Retention_time came out at 14.93 min. Further, the EC50 on Apelin receptor (read-out: EC50) stood at 637 nM.
In turn, `CSCC[C@H](NC(=O)[C@@H]1CCCN1C(=O)CNC(=O)[C@H](CCCCN)NC(=O)[C@H](Cc1cnc[nH]1)NC(=O)[C@H](CO)NC(=O)[C@H](CC(C)C)NC(=O)[C@H](CCCNC(=N)N)NC(=O)[C@@H]1CCCN1C(=O)[C@H](CCCNC(=N)N)NC(=O)[C@@H]1CCC(=O)N1)C(=O)N1CCC[C@H]1C(=O)N[C@@H](Cc1ccccc1)C(=O)O` registered a Retention_time in data set [1] of 17.44 min.
Turning to H-QRPRLSHKGP-NH2, on Apelin receptor (read-out: EC50), the EC50 was determined as 2350 nM.
For the molecule `CCCC[C@H](NC(=O)[C@@H]1CCCN1C(=O)[C@H](CCCNC(=N)N)NC(C)=O)C(=O)N[C@@H](CCc1ccccc1)C(=O)N[C@@H](C)C(=O)N[C@@H](C)C(=O)N[C@@H](CCCCN)C(=O)NCC(=O)N1CCC[C@H]1C(=O)N[C@@H](CC(C)C)C(N)=O` (Ac-RP[Nle][hPhe]AAKGPL-NH2), in data set [1], the Retention_time was 18.37 min. Also, at Apelin receptor (read-out: EC50), the EC50 is 73 nM.
The corresponding values for Ac-KPRLAAKGPL-NH2 are 13.08 min and 494 nM.
In the same order, the values of Ac-RARLAAKGPL-NH2 are 13.23 min and 31 nM.
In the same order, the values of Ac-RPRLSHKGPM-NH2 are 11.47 min and 4.4 nM.
Ac-RPKFAAKGPL-NH2 returned a Retention_time in data set [1] of 13.91 min. The EC50 on Apelin receptor (read-out: EC50) came out at 44 nM.
In data set [1], Ac-RPALAAKGPL-NH2 displayed a Retention_time of 14.15 min. Besides, the EC50 on Apelin receptor (read-out: EC50) came to 8.9 nM.
For the molecule Ac-APRLSHKGPL-NH2, in data set [1], the Retention_time amounted to 13.2 min. Further, at Apelin receptor (read-out: EC50), the EC50 was 1380 nM.
Regarding Ac-KGPMPF-OH, the EC50 on Apelin receptor (read-out: pEC50 (converted)) was more than 31600 nM.
The molecule H-QRPRLSH-NH2 registered a Retention_time in data set [1] of 13.49 min. For the same molecule, the EC50 on Apelin receptor (read-out: EC50) was more than 3000 nM.
As to `CCCC[C@H](NC(=O)[C@H](C)NC(=O)[C@H](C)NC(=O)[C@H](CC(C)C)NC(=O)[C@H](CCCCN)NC(=O)[C@@H]1CCCN1C(=O)[C@H](CCCNC(=N)N)NC(C)=O)C(=O)NCC(=O)N1CCC[C@H]1C(=O)N[C@@H](CC(C)C)C(N)=O` (Ac-RPKLAA[Nle]GPL-NH2), in data set [1], the Retention_time was determined as 17.64 min. Moreover, the EC50 at Apelin receptor (read-out: EC50) stood at 2.2 nM.
In the same order, the values of Ac-RPRLAAKGPL-NH2 are 13.64 min and 1.1 nM.
As to `CC(=O)N[C@@H](CCCNC(=N)N)C(=O)N1CCC[C@H]1C(=O)N[C@@H](CCCCN)C(=O)N[C@@H](CC(C)C)C(=O)N[C@@H](C)C(=O)N[C@@H](C)C(=O)N[C@@H](CCCCN)C(=O)NCC(=O)N1CCC[C@@H]1C(=O)N[C@@H](CC(C)C)C(N)=O`, the Retention_time in data set [1] is 13.25 min. Also, the EC50 on Apelin receptor (cho, read-out: EC50) worked out at 1.7 nM.
`CC(=O)N[C@@H](CCCCNC(=O)C(F)(F)F)C(=O)N1CCC[C@H]1C(=O)N[C@@H](CCCNC(=N)N)C(=O)N[C@@H](CC(C)C)C(=O)N[C@@H](C)C(=O)N[C@@H](C)C(=O)N[C@@H](CCCCN)C(=O)NCC(=O)N1CCC[C@H]1C(=O)N[C@@H](CC(C)C)C(N)=O` (Ac-K(Tfa)PRLAAKGPL-NH2): the Retention_time in data set [1] amounted to 17.23 min. At Apelin receptor (read-out: EC50), the EC50 is more than 3000 nM.
The corresponding values for Ac-RPRLSHKGPL-NH2 are 12.43 min and 1.9 nM.
In the same order, the values of Ac-RPRLAAKGAL-NH2 are 12.37 min and 237 nM.
For H-QRPRLSHKG-NH2, the EC50 at Apelin receptor (read-out: EC50) is more than 3000 nM.
As to H-QRPRLS-NH2, the Retention_time in data set [1] is given as 15.93 min. Besides, at Apelin receptor (read-out: EC50), the EC50 was more than 3000 nM.
Turning to Ac-RPRAAAKGPL-NH2, in data set [1], the Retention_time came to 11.33 min. Moreover, the EC50 at Apelin receptor (read-out: EC50) came to 936 nM.
The corresponding values for Ac-RPRLSHKGPF-NH2 are 13.43 min and 4.7 nM.
`CC(=O)N[C@@H](CCCNC(=N)N)C(=O)N1CCC[C@H]1C(=O)NCCCCCCCC(=O)N[C@@H](CC(C)C)C(=O)N[C@@H](C)C(=O)N[C@@H](C)C(=O)N[C@@H](C)C(=O)NCC(=O)N1CCC[C@H]1C(=O)N[C@@H](CC(C)C)C(N)=O` (Ac-RP[Aoc]LAAAGPL-NH2) yielded a Retention_time in data set [1] of 22 min. On Apelin receptor (read-out: EC50), the EC50 is more than 3000 nM.
Turning to Ac-LSHKGPMPF-OH, at Apelin receptor (read-out: pEC50 (converted)), the EC50 was more than 31600 nM.
With Ac-RPRLSHKGPV-NH2, in data set [1], the Retention_time was found to be 10.84 min. Moreover, the EC50 at Apelin receptor (read-out: EC50) is 691 nM.
For the molecule `CCCC[C@H](NC(=O)[C@@H]1CCCN1C(=O)[C@H](CCCNC(=N)N)NC(C)=O)C(=O)NCCCCCCCC(=O)N[C@@H](C)C(=O)N[C@@H](C)C(=O)N[C@@H](CCCCN)C(=O)NCC(=O)N1CCC[C@H]1C(=O)N[C@@H](CC(C)C)C(N)=O` (Ac-RP[Nle][Aoc]AAKGPL-NH2), in data set [1], the Retention_time amounted to 19.43 min. Moreover, at Apelin receptor (read-out: EC50), the EC50 amounted to 539 nM.
In the case of `CCCC[C@H](NC(=O)[C@@H]1CCCN1C(=O)[C@H](CCCNC(=N)N)NC(C)=O)C(=O)N[C@@H](CC(C)C)C(=O)N[C@@H](C)C(=O)N[C@@H](C)C(=O)N[C@@H](CCCCN)C(=O)NCC(=O)N1CCC[C@H]1C(=O)N[C@@H](CC(C)C)C(N)=O` (Ac-RP[Nle]LAAKGPL-NH2), the Retention_time in data set [1] is 16.64 min. In addition, the EC50 at Apelin receptor (read-out: EC50) came out at 3.2 nM.
The corresponding values for H-QRPRLSHK-NH2 are 12.94 min and more than 3000 nM.
Take `CCCC[C@H](NC(=O)[C@H](C)NC(=O)[C@H](C)NC(=O)[C@H](CC(C)C)NC(=O)[C@H](CCCC)NC(=O)[C@@H]1CCCN1C(=O)[C@H](CCCNC(=N)N)NC(C)=O)C(=O)NCC(=O)N1CCC[C@H]1C(=O)N[C@@H](CC(C)C)C(N)=O` (Ac-RP[Nle]LAA[Nle]GPL-NH2): in data set [2], the half-life (commonly the time in which the quantity being followed falls by half) was 2 min. In addition, the Retention_time in data set [1] came to 16.79 min. The Drug metabolism entry in the data set with Plasma [3] and with Plasma [4] was “metabolite_detected” each time. The EC50 on Apelin receptor (read-out: EC50) was found to be 33 nM.
